# DENV2 CPE: inhibitors of DENV2 cytopathic effect | DENV2-infected cells, cytopathic effect rescue, plate reader | CPE inhibition, % at 9.99 µM | hit rate 1.7% among 350,000; in the data active = CPE inhibition above about 20%, passing the limit was not always enough; inconclusive = no clear call, values can overlap the other calls; tested in BHK-21 cells;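 also: 0% = median of neutral control wells and 100% = median of positive control wells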
# SIRT5 inh: inhibitors of human sirtuin-5 desuccinylase; Q9NXA8; Purified SirT5, succinyl-peptide AMC, trypsin-coupled fluorescence; inhibition, % at 15 µM; hit rate 1.1% among 330,000; AID 652115; in the data active = inhibition above about 15%; inconclusive = no clear call, values can overlap the other calls
# Target sequence (Q9NXA8 whole entry, looked up): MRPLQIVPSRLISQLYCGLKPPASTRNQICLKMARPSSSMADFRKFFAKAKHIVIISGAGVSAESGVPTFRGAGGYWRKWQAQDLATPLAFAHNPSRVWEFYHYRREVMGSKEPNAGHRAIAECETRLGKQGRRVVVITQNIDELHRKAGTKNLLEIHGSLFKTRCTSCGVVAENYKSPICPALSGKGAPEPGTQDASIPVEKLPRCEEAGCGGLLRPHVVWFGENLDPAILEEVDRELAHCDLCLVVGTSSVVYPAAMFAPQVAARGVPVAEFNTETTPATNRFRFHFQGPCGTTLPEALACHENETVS
# FGF22 binding: FGF22 (human) thermal shift binding; Q9HCT0; recombinant FGF22 thermal shift, SYPRO orange fluorescence; percent of sucrose octasulfate shift, DMSO zero; activity (Tm shift, normalised), % at 9.99 µM; hit rate 1.5% among 340,000; AID 651658;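 active = mean Tm shift, scaled 0 neutral to 100 positive control, at about 1.3% or above, every replicate too, limit read from the data; inconclusive = no clear call, values can overlap the other calls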
# Target sequence (Q9HCT0 whole entry, looked up): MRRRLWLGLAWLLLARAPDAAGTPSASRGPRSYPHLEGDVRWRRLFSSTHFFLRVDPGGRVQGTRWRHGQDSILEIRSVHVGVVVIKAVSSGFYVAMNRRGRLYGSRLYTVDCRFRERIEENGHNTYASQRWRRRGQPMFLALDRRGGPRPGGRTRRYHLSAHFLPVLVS
# ARNT-TACC3 inh: disruptors of human ARNT/TACC3 interaction. Q9Y6A5. AlphaScreen His-ARNT PAS-B/GST-TACC3 binding, luminescence; TACC3 fragment carries E629A point mutation. inhibition, % at 9.99 µM. hit rate 0.66% among 390,000;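 active = mean inhibition of replicates at least 50% and at least half of replicates each reaching 50%; inconclusive = half or more replicates reach 50% but mean below 50%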;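 also: 0% = complete ARNT plus TACC3 wells and 100% = ARNT alone without TACC3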
# Xi reactivation: X-chromosome reactivation activator; hit rate 0.055% among 360,000; AID 743238; activation, % at 7.58 µM; XiGFP mouse fibroblasts, % GFP-positive cells imaging, 3 d; cells co-treated with 5-aza-dC sensitizer; scaled so ellipticine positive control = 100%;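 active = mean normalized replicate activation at least 10% and every replicate at or above 10%; inconclusive = only one of the two criteria met; inactive = mean below 10% and not all replicates reach 10%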;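 also: 0% = median of on-plate neutral control wells and 100% = ellipticine 6 µM median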
#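 System: XiGFP fibroblasts, SV40-immortalized. Medium: DMEM plus 5-aza-dC sensitizer. Doses: single point. Timing: 3 d treatment, 15 min room-temperature fixation. Control set: ellipticine 6 µM.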
# FN deposit inh: fibronectin deposition inhibition | AH1F fibroblasts, Alexa488-fibronectin deposition fluorescence, overnight | inhibition, % at 12.6 µM | hit rate 0.086% among 350,000 | AID 743247;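 active = mean inhibition across replicates of 30% or more, regardless of how many single replicates reach that level; inconclusive = mean under 30% yet at least half of replicates reach 30%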;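 also: positive control wells lacked labelled fibronectin entirely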
#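 Material: AH1F fibroblasts assembling fluorescent fibronectin matrix; amount: 10000 AH1F cells/well; medium: DMEM, 2% serum; reagent: Alexa488-fibronectin, 24 nM final in well; dosing: single compound dose, delivered by pin transfer; incubation: 1 h adhesion, overnight exposure; detection: fluorescence after three HBSS washes, excitation 485 nm, emission 525 nm; measure: fibronectin deposition inhibition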
# * hit, by the source's call; ? = inconclusive; / = not tested or not shown. Rows were chosen to be rich in hits. Some 3.8% of all compounds tested hit in one or more screens of this group.
SMILES,DENV2 CPE,SIRT5 inh,FGF22 binding,ARNT-TACC3 inh,Xi reactivation,FN deposit inh
CC(Sc1nnc2ccccn12)C(N)=O (centres undefined),-5.9,-0.1,43.2*,-3.4,0.0,-5.3
CO[C@H]1CN(C)C(=O)c2ccc(NS(C)(=O)=O)cc2OC[C@H](C)NC[C@H]1C,1.0,-1.4,-0.1,-3.9,-0.4,0.1
CCCCNC(=O)c1onc(CS(=O)(=O)c2ccccn2)c1C(=O)NCCCC,40.0*,/,0.2,-0.6,0.0,-5.8
CC(C)n1nc(C(=O)Nc2nc3ccccc3[nH]2)c2ccccc2c1=O,2.2,0.9,0.0,-0.3,0.0,-5.2
O=C(CN1CCN(S(=O)(=O)c2ccc(Cl)cc2)CC1)NCc1cccs1,?,-25.9,/,2.5,-0.1,0.5
C/C=C/c1ccc2c(c1)O[C@@H](CN(C)C(=O)NC(C)C)[C@@H](C)CN([C@@H](C)CO)S2(=O)=O,-7.5,-17.7,0.0,-5.4,-0.9,-10.1
Clc1cccc(/C=N\Nc2nccs2)c1,/,-5.2,/,13.6,/,-0.7
O=C1NC(Cc2ccc(O)cc2)c2nc3ccccc3c(=O)n2-c2ccccc21 (centres undefined),38.7*,-2.2,-0.2,/,0.6,0.0
Cc1ccc(S(=O)(=O)Nc2ccc3c(c2)C(=O)N([C@H](C)CO)C[C@@H](C)[C@H](CN(C)S(=O)(=O)c2ccc(Cl)cc2)O3)cc1,43.0*,16.0*,/,/,-1.0,/
Cc1nc(CN(C)Cc2nc(Cc3cccc(F)c3)no2)cs1,-3.0,25.5*,42.3,8.2,-0.1,0.4
COc1ccc(S(=O)(=O)Nc2ccc3c(c2)CC(=O)N([C@H](C)CO)C[C@@H](C)[C@@H](CN(C)Cc2ccc(C(F)(F)F)cc2)O3)cc1,23.2*,21.8*,-0.3,3.8,-0.5,-13.0
CS(=O)(=O)c1sc(C#N)c2c1C(=O)CC(c1ccccc1)C2 (centres undefined),-17.2,2.3,0.1,26.2,5.3,37.1*
O=C(COc1cccnc1[N+](=O)[O-])Nc1cccc(Br)c1,5.5,-2.7,-0.1,-4.5,0.2,-1.2
C[C@@H]1CN([C@H](C)CO)C(=O)Cc2cc(NC(=O)C3CC3)ccc2O[C@@H]1CN(C)Cc1ccc(Cl)c(Cl)c1,2.6,2.6,0.1,14.9,-0.1,/
O=C(CCc1nc2ccccc2c(=O)[nH]1)Nc1nc(-c2cccs2)cs1,-3.0,-1.4,-0.2,-3.6,0.1,3.0
Cc1noc(C)c1NC(=O)N(C)C[C@H]1OCCCC[C@@H](C)Oc2ccc(NS(=O)(=O)c3ccccc3)cc2C(=O)N([C@H](C)CO)C[C@H]1C,69.9*,-2.2,/,-2.8,0.0,1.8
O=c1[nH][nH]c2c([N+](=O)[O-])ccc(F)c12,3.2,/,-0.5,/,0.1,6.0
COc1ccc(-n2nnnc2SCC(=O)N(C)C2CCS(=O)(=O)C2)cc1 (centres undefined),9.4,/,43.3*,-4.9,1.5,-9.3
NC(=O)C1CCN(C(=O)CNC(=O)c2ccc(F)cc2)CC1,-5.1,/,43.7*,-2.0,0.3,5.7
Cc1sc(NC(=O)c2ccco2)c(C(Nc2ccccn2)c2ccccc2)c1C (centres undefined),/,/,/,-38.1,0.2,2.7
O=C(CC1CC1)N1CC2(C1)[C@@H](c1ccccc1)[C@@H](CO)N2C(=O)c1cnccn1,32.5*,-0.8,0.9,/,0.0,/
Cc1ccc(C(=O)N/C(=C\c2cccc([N+](=O)[O-])c2)C(=O)Nc2cccc(C(=O)O)c2)cc1,0.2,-3.5,-0.1,-2.9,-0.1,-2.5
O=C1NC(Cc2ccc(O)cc2)c2nc3ccccc3c(=O)n2-c2cc(Cl)ccc21 (centres undefined),-4.8,/,-0.3,/,0.1,1.2
O=C(C[C@@H]1CC[C@H]2[C@@H](COC[C@H](O)CN2S(=O)(=O)c2ccc(Oc3ccccc3)cc2)O1)Nc1ccccc1,-2.3,6.6,/,9.5,0.2,2.7
CC(=O)N1CC[C@@H]2[C@@H](CO)Nc3ccc(-c4cccc(F)c4)cc3[C@@H]21,28.6*,-11.8,-0.1,1.4,0.2,-1.2
SMILES,DENV2 CPE,SIRT5 inh,FGF22 binding,ARNT-TACC3 inh,Xi reactivation,FN deposit inh
O=C(N[C@@H]1CC[C@H](CC(=O)N2CCC(Cc3ccccc3)CC2)O[C@H]1CO)c1cnccn1,-1.4,-5.0,0.1,1.8,-0.6,-4.0
O=C(c1cc(-c2ccccc2)on1)N1CCc2ccccc2C1,-2.6,2.3,0.1,-13.6,-0.1,-7.1
COCCNC(=O)C[C@@H]1C[C@H]2c3cc(NC(=O)Nc4ccc(OC)cc4)ccc3O[C@H]2[C@@H](CO)O1,114.2*,-3.1,-0.2,-0.4,0.6,-1.5
O=C(C[C@@H]1CC[C@@H]2[C@H](COC[C@H](O)CN2C(=O)Nc2ccc(Cl)c(Cl)c2)O1)NCc1ccc(Cl)c(Cl)c1,44.4*,4.7,0.8,14.7,0.4,4.8
CCCCN(C)S(=O)(=O)c1c(C)[nH]c(=O)[nH]c1=O,-7.3,-3.6,0.2,-11.7,/,/
C[C@H](CO)N1C[C@H](C)[C@H](CN(C)Cc2ccc(C(=O)O)cc2)Oc2ccc(NC(=O)CCC(F)(F)F)cc2C1=O,11.2,-1.1,-0.1,-0.5,-1.3,/
CCCNC(=O)N1CCC2(CC1)CN(C(C)=O)[C@@H](CO)c1c2c2ccc(OC)cc2n1C,/,/,/,/,0.2,/
CNC[C@H]1Oc2ccc(NC(C)=O)cc2C(=O)N(C)C[C@@H]1C,/,/,/,/,0.0,-7.6
O=C(C1CC1)N1CC[C@H]2[C@H](CO)Nc3ccc(-c4ccc(F)cc4)cc3[C@H]21,3.5,-4.7,0.0,16.3,0.2,0.9
CN(C)S(=O)(=O)c1ccc(Cl)c(NC(=O)COC(=O)CN2C(=O)C3CCCCC3C2=O)c1 (centres undefined),4.0,2.8,42.9*,-0.1,0.1,5.6
O=C(C[C@@H]1C[C@@H]2c3cc(NC(=O)NC4CCCCC4)ccc3O[C@@H]2[C@H](CO)O1)NCCc1ccccc1,-10.9,26.4*,/,/,0.0,/
C[C@@H]1CCCCO[C@@H](CN(C)CC2CCCCC2)[C@H](C)CN([C@@H](C)CO)C(=O)c2cc(NC(=O)Nc3ccc4c(c3)OCO4)ccc2O1,-4.8,2.0,1.4*,12.6,-0.1,/
COc1ccc(S(=O)(=O)N2CCCCN3[C@@H](CO)[C@H](c4ccc(C#CC(C)C)cc4)[C@@H]3C2)cc1,-24.9,15.4*,-0.1,20.0,0.1,/
CCN(CC)CCCNC1=C(Cl)C(=O)c2ccccc2C1=O,-7.6,0.4,-0.8,14.9*,?,-7.2
C[C@H]1CCCCO[C@H](CN(C)Cc2ccc(C(=O)O)cc2)[C@@H](C)CN([C@@H](C)CO)C(=O)c2cc(NC(=O)Cc3ccccc3)ccc2O1,-2.7,-4.8,0.2,-31.9,0.2,/
Cc1ccn2c(Nc3ccccc3)c(-c3ccccn3)nc2c1,-1.0,-7.4,-0.1,42.8,1.0,10.3
CCCCN(CC)CCNC(=O)c1cc2c(=O)[nH]c3ccccc3c2n1C,-3.1,-0.7,0.1,/,0.2,4.6
O=C(NC(=S)NNC(=O)c1cnccn1)c1ccc(Cl)cc1,-24.2,-2.0,0.1,54.4*,0.2,2.5

# From PubChem BioAssay
